Test results published in ChEMBL document CHEMBL1124192, “Cyclopentenylcytosine. A carbocyclic nucleoside with antitumor and antiviral properties” (J Med Chem, 1988).
≈ marks a conversion by molar mass, not a printed value. Where “and” joins values, the source holds several entries; their conditions need not be identical. Identical values can stand only once.

Tests used:
[1] = system: Vesicular stomatitis virus; assay: Inhibitory dose of compound required to inhibit cytopathogenic effects of vesicular stomatitis RNA virus with indiana strain in L929 cells; format: functional
[2] = system: Vesicular stomatitis virus; assay: Tested for inhibition of virus-induced cytopathogenic effect and cytotoxicity of compound against vesicular stomatitis RNA virus with indiana strain in L929 cell; format: functional
[3] = Ratio of minimum drug concentration to ID50 of the compound (Indiana strain); format: ADME
Human alphaherpesvirus 2 [4] = assay: Dose of compound required to inhibit the herpes simplex type-2 MS virus induced cytopathogenic effects; format: functional; conditions: read-out: ID50 (the source's name)
How it was run: (§1)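 Southern Research CPE inhibition test in Vero host cells. Confluent monolayers in 96-well plates received drug (minimum seven concentrations, cytotoxic to noncytotoxic) plus virus at 32 CCID50 per 0.1 mL, in triplicate, with cell, virus and drug-cytotoxicity controls. Incubated at 37 °C, 2% CO2. CPE scored microscopically at 3–4 days. VR = 0.1 × sum of CE-grade differences from virus control, halved for partially cytotoxic wells.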

Human alphaherpesvirus 2 [5] = assay: Degree of inhibition of virus-induced cytopathogenic effect and the degree of cytotoxicity produced by compound against herpes simplex type-2 MS virus; format: functional; how it was run: as §1
Human alphaherpesvirus 1 [6] = assay: Dose of compound required to inhibit the herpes simplex type-1 virusE-377(TK+ ) induced cytopathogenic effects; format: functional; conditions: read-out: ID50 (the source's name); how it was run: as §1
Human alphaherpesvirus 1 [7] = assay: Degree of inhibition of virus-induced cytopathogenic effect and the degree of cytotoxicity produced by compound against herpes simplex type-1 virus E-377(TK+ ); format: functional; how it was run: as §1
[8] = system: unidentified influenza virus; assay: Inhibitory dose of compound required to inhibit cytopathogenic effects of influenza virus with A2/Aichi/2/68 strain in MDCK cells; format: functional; conditions: read-out: ID50 (the source's name)
[9] = system: unidentified influenza virus; assay: Tested for inhibition of virus-induced cytopathogenic effect and cytotoxicity of compound against influenza virus with A2/Aichi/2/68 strain in MDCK cell; format: functional
[10] = system: Japanese encephalitis virus; assay: Tested for inhibition of virus-induced cytopathogenic effect and cytotoxicity of compound against Japanese encephalitis virus with […] strain in vero cell; format: functional
[11] = system: Japanese encephalitis virus; assay: Inhibitory dose of compound required to inhibit cytopathogenic effects of Japanese encephalitis virus with […] strain in vero cells; format: functional; conditions: read-out: ID50 (the source's name)
Punta Toro virus [12] = assay: Tested for inhibition of virus-induced cytopathogenic effect and cytotoxicity of compound against Punta toro virus with adames strain in vero cell; format: functional
Punta Toro virus [13] = assay: Inhibitory dose of compound required to inhibit cytopathogenic effects of Punta toro virus with adames strain in vero cells; format: functional; conditions: read-out: ID50 (the source's name)
[14] = Ratio of minimum drug concentration to ID50 of the compound(Adems strain); format: ADME
Yellow fever virus [15] = assay: Inhibitory dose of compound required to inhibit cytopathogenic effects yellow fever (virus) with Asibi strain in vero cell; format: functional; conditions: read-out: ID50 (the source's name)
Yellow fever virus [16] = assay: Tested for inhibition of virus-induced cytopathogenic effect and cytotoxicity of compound against yellow fever (virus) with Asibi strain in vero cell; format: functional
Human alphaherpesvirus 1 [17] = assay: Degree of inhibition of virus-induced cytopathogenic effect and the degree of cytotoxicity produced by compound against herpes simplex type-1 virus HF(TK- ); format: functional; how it was run: as §1
Human alphaherpesvirus 1 [18] = assay: Dose of compound required to inhibit the herpes simplex type-1 virus HF(TK- )induced cytopathogenic effects; format: functional; how it was run: as §1

Nc1nccc2c1ncn2[C@@H]1C[C@H](CO)[C@@H](O)[C@H]1O [3-DEAZAARISTEROMYCIN A]
ID50 [1]: 4.3 µg/mL and 2 µg/mL | Virus rating [2]: 2.1 and 3 | Therapeutic index [3]: 1.6 | selectivity ratio ([3]; read-out: Therapeutic index): 2.3

Nc1nc2c(ncn2COCCO)c(=O)[nH]1 [ACYCLOVIR]
IC50 (Human alphaherpesvirus 2 [4]): 5.3 µg/mL (≈ 23.5 µM) | Virus rating (Human alphaherpesvirus 2 [5]): 4.5 | IC50 (Human alphaherpesvirus 1 [6]): 0.7 µg/mL (≈ 3.11 µM) | Virus rating (Human alphaherpesvirus 1 [7]): 6.7

NC(=O)c1ncn([C@@H]2O[C@H](CO)[C@@H](O)[C@H]2O)n1 [RIBAVIRIN]
IC50 [8]: 18.7 µg/mL (≈ 76.6 µM) | Virus rating [9]: 3.6 | Virus rating [10]: 2.4 | IC50 [11]: 3 µg/mL (≈ 12.3 µM) | Virus rating (Punta Toro virus [12]): 1.8 | IC50 (Punta Toro virus [13]): 20.1 µg/mL (≈ 82.3 µM) | selectivity ratio ([14]; read-out: Therapeutic index): 5

c1c[se]cn1 [SELENAZOLE]
IC50 (Yellow fever virus [15]): 0.6 µg/mL (≈ 4.54 µM) | Virus rating (Yellow fever virus [16]): 2.4 | selectivity ratio ([14]; read-out: Therapeutic ratio): 1.8

Nc1ncnc2c1ncn2[C@@H]1O[C@H](CO)[C@@H](O)[C@@H]1O [VIDARABINE]
Virus rating (Human alphaherpesvirus 1 [17]): 3.3 and 2.9 | IC50 (Human alphaherpesvirus 2 [4]): 49.9 µg/mL (≈ 187 µM) | Virus rating (Human alphaherpesvirus 2 [5]): 1.3 | ID50 (Human alphaherpesvirus 1 [18]): 1.9 µg/mL (≈ 7.11 µM) | IC50 (Human alphaherpesvirus 1 [18]; Human alphaherpesvirus 1, read-out: ID50 (the source's name)): 2.1 µg/mL (≈ 7.86 µM) | IC50 (Human alphaherpesvirus 1 [6]): 13.6 µg/mL (≈ 50.9 µM) | Virus rating (Human alphaherpesvirus 1 [7]): 1.8
